CYP2C9 inhib: human CYP2C9 inhibition; P11712; CYP2C9 Supersomes, luciferin-H conversion, luminescence; inhibition, % at 5 µM; 96,000 compounds, 20% hits;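 active = blocking of liver enzyme CYP2C9 beyond about 50% at 5 µM, limit read from the data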
Target sequence (P11712 whole entry, looked up): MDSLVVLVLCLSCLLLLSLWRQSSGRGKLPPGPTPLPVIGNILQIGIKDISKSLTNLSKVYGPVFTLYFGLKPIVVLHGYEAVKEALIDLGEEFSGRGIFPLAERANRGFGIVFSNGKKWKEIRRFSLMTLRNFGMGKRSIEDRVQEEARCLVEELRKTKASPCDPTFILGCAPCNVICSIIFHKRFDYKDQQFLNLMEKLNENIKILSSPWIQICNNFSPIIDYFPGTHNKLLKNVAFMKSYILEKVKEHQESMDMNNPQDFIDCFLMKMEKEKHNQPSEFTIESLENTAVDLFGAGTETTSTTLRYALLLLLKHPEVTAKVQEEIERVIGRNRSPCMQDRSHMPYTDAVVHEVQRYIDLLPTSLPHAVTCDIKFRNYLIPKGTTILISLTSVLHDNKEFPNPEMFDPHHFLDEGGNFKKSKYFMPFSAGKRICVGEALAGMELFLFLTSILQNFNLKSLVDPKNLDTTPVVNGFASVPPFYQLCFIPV
CYP2C19 inh: human CYP2C19 inhibition. P33261. CYP2C19 Supersomes, luciferin-H EGE luminescence, 30 min. inhibition, % at 5 µM. 96,000 compounds, 21% hits. AID 778;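 active = CYP2C19 inhibition above a set limit at 5 µM in the primary screen, cut at about 50% in these data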
CYP2C19 activ: activators of human cytochrome P450 2C19; P33261; recombinant CYP2C19, luciferin-H EGE luminescence; stronger effect = higher value; 0 = fully inhibited enzyme, 1 = untreated enzyme; activation factor at 5 µM; 96,000 tested, under 10 active;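 active = activation factor of at least 2 at 5 µM in the primary screen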
Cav3 T inh: inhibitors of human Cav3.2 T-type calcium channel. O95180. 100,000 compounds, 4% hits. Cav3.2-expressing cells, Fluo-4 calcium fluorescence FDSS; stronger effect = lower value. AID 449739. B-score at 10 µM;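 active = single-dose well whose peak fluorescence ratio is a statistical outlier from its plate by either plate-standardised score or position-corrected B-score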
CYP2C9 activ: activators of human CYP2C9; P11712; 96,000 compounds, 1.4% hits; AID 1024; recombinant CYP2C9, luciferin-H conversion, luminescence; stronger effect = higher value; factor 1 = untreated enzyme, 0 = blocked; activation factor at 5 µM;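 active = activation factor of 2 or more for CYP2C9 at a 5 µM dose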
HIV Rev-RRE inh: disrupts HIV-1 Rev binding to RRE RNA. P05866. Rev peptide-RRE RNA binding, FRET. inhibition, % at 8 µM. 97,000 compounds, 0.79% hits. AID 704;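 active = inhibition above the screen-wide mean plus 3 SD, cut at about 35% in these data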
Target sequence (P05866 whole entry, looked up): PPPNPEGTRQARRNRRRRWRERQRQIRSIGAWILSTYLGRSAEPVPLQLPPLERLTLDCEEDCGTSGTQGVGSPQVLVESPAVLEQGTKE
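Test system: Cy5-tagged RRE RNA duplex with fluorescein-tagged Rev peptide; Probe or stimulus: labelled Rev peptide; Schedule: 5 min preincubation and 15 min binding, 25 °C; Signal: FRET fluorescence readout; Evaluation: % inhibition from 671/540 nm acceptor-to-donor ratio, scaled between controls; Control set: DMSO and neomycin B.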
Large screens that a line does not name were inactive. A selection: hits, their analogues and other compounds. The true share with any hit is near 27%.

O=C(CSc1nc(Cc2ccccc2)nc2ccccc12)c1ccc2c(c1)OCCO2	CYP2C9 inhib 89
Cc1ccc(C2CN=NC23CCc2ccccc2C3=O)cc1 (stereo unspecified)	CYP2C19 inh 75
CNC(=O)C(Sc1nc(C)nc2c1oc1ccccc12)C(C)=O (stereo unspecified)	CYP2C9 inhib 61, CYP2C19 inh 55
Cc1cccc(NC(=O)COc2ccc3oc4c(c3c2)CCCC4)n1	CYP2C9 inhib 85.3, CYP2C19 inh 51.3
O=C(c1sc2ccccc2c1Cl)N(Cc1ccccc1)C1CCS(=O)(=O)C1 (stereo unspecified)	CYP2C9 inhib 68, CYP2C19 inh 52
CCn1c(=O)cc(SCC(=O)N2CCN(c3ccccc3F)CC2)c2ccccc21	CYP2C9 activ 2.2
CN(Cc1ccccc1)C(=O)NC1CCCCC1	none (no result: CYP2C9 inhib, CYP2C19 inh, CYP2C19 activ, CYP2C9 activ)
CCOC(=O)c1ccc(N2C(=O)c3n[nH]c(C)c3C2c2ccc(OC)c(OC)c2)cc1 (stereo unspecified)	CYP2C9 inhib 78, CYP2C19 inh 82
CN1C(=O)c2cccc(NC(=O)Cc3ccccc3)c2C1=O	CYP2C9 inhib 58
CCNC(=S)NNC(=O)c1cccs1	none (no result: CYP2C9 inhib, CYP2C19 inh, CYP2C19 activ, CYP2C9 activ)
NS(=O)(=O)c1ccc(NC(=O)C2CCCN(S(=O)(=O)c3ccc(F)cc3)C2)cc1 (stereo unspecified)	none
CCOC(=O)c1c(C)[nH]c(C(=O)COC(=O)CNC(=O)C2CCCCC2)c1C	none
NC(=O)c1noc(C(=O)N(CC(=O)NC2CCCC2)Cc2ccc3c(c2)OCO3)c1N	none (no result: CYP2C9 inhib, CYP2C19 inh, CYP2C19 activ, CYP2C9 activ)
Cn1cc(S(=O)(=O)N2CCN(c3ccccc3)CC2)c(=O)n(C)c1=O	none
COc1ccc(-c2nc(-c3ccccc3)c(-c3cccs3)[nH]2)cc1OC	none
CCOC(=O)Nc1cccc(OCC(=O)Nc2ccccc2OC)c1	none (no result: CYP2C9 inhib, CYP2C19 inh, CYP2C19 activ, Cav3 T inh, CYP2C9 activ)
Clc1ccc2c(c1)C1OCCC1C(c1ccco1)N2 (stereo unspecified)	none
CN1C(C(=O)Nc2ccccn2)=C(O)c2sccc2S1(=O)=O	none (no result: CYP2C9 inhib, CYP2C19 inh, CYP2C19 activ, CYP2C9 activ, HIV Rev-RRE inh)
c1ccc(Cc2nnc3sc(-c4ccncc4)nn23)cc1	CYP2C9 inhib 51.6, CYP2C19 inh 96.2
CCC1c2ccc(C)n2CCN1C(=O)Nc1ccc(F)cc1 (stereo unspecified)	none
CN(c1ccc(C(=O)NCC2CCCO2)cc1)S(C)(=O)=O (stereo unspecified)	none (no result: Cav3 T inh)
O=C(CN1CCN(c2ccccc2)CC1)Nc1nccs1	CYP2C9 inhib 90.0, CYP2C19 inh 69.5
Fc1ccccc1OCCSc1nnnn1-c1ccccc1	none
Cc1ccc(C)c(N2CCN(C(c3ccc(N(C)C)cc3)c3nnnn3C(C)(C)C)CC2)c1 (stereo unspecified)	Cav3 T inh -5.54 (no result: CYP2C9 inhib, CYP2C19 inh, CYP2C19 activ, CYP2C9 activ)
C=CCSC(=C(C#N)C#N)c1cc2c([nH]1)CCCC2	CYP2C9 inhib 63.1, Cav3 T inh -6.32
CC1CCc2nc3ccc(S(=O)(=O)N4CCC(C(=O)N5CCCCC5)CC4)cc3c(C(=O)O)c2C1 (stereo unspecified)	none
CS/C(=N\S(=O)(=O)c1ccc(N)cc1)NS(=O)(=O)c1cccs1	none
Cc1ccc(N(CC(=O)Nc2cccc(C)c2)S(=O)(=O)c2cccc3nonc23)cc1	CYP2C9 inhib 89, CYP2C19 inh 55
Nc1ccc(N2CCN(C(=O)c3ccco3)CC2)cc1	none
CSc1nc(SCC(N)=O)c2c3c(sc2n1)CN(C)CC3	Cav3 T inh 4.12
O=C(CSc1ccc2c(c1)OCCO2)NCc1ccco1	CYP2C9 inhib 70, CYP2C19 inh 55
CCCCOc1ccc(-c2nnn(C(C)C(=O)OCC)n2)cc1 (stereo unspecified)	CYP2C9 inhib 68
Cc1cccc(C(=O)N=c2c(C#N)cc3c(=O)n4cccc(C)c4nc3n2Cc2ccco2)c1	none
CCOC(=O)CC(=O)CSCC(=O)Nc1ccc(C)cc1	CYP2C19 inh 54
CCN1C(=S)SC(=O)C1=C1C=C(C)N(CCOC)C(C)=C1	none (no result: Cav3 T inh, HIV Rev-RRE inh)
CNC(=O)CC12CC3CC(CC(C3)C1)C2	none
Cc1cccc(Oc2ncnc3oc(-c4ccccc4)cc23)c1C	CYP2C9 inhib 54 (no result: Cav3 T inh)
CCOC(=O)Cn1c(C)nc2ccccc21	none
O=C(NNC(=S)NC(=O)c1cccnc1)c1ccc(Cl)cc1	CYP2C9 inhib 63
Cc1cc(C)nc(Sc2nc(C)nc3c2oc2ccccc23)n1	none
CN(c1ccccc1)S(=O)(=O)c1ccc(C(=O)OCC(=O)NCc2ccco2)cc1	CYP2C9 inhib 94.4, CYP2C19 inh 97.1
Nc1nonc1C(=O)NCCNCc1cc(Br)ccc1OCc1ccccc1F	CYP2C19 inh 57, Cav3 T inh -6.9
O=S(=O)(c1ccc(Cl)c(F)c1)N1CCC(c2nc(-c3ccncc3)no2)CC1	none
CCc1nnc(SCC(=O)Nc2ccc3c(c2)OCO3)o1	CYP2C19 inh 71.7
c1ccc(-c2cnc(CSc3nnc4ccccn34)o2)cc1	CYP2C19 inh 70.5 (no result: HIV Rev-RRE inh)
CC1CN(CC(=O)Nc2cccc(C(=O)Nc3cccc(C(F)(F)F)c3)c2)CC(C)O1 (stereo unspecified)	CYP2C9 inhib 77, CYP2C19 inh 54
COCCCn1c(SCC(=O)Nc2nnc(C)s2)nnc1-c1ccoc1C	CYP2C9 inhib 82
Cc1ccc(C)c(NC(=O)c2ccc[n+](Cc3ccc([N+](=O)[O-])cc3)c2)c1	none
C1CCc2c(nc3nnnn3c2N2CCOCC2)C1	none (no result: HIV Rev-RRE inh)
CCOC(=O)c1nn(-c2ccccc2)c(=O)c(C#N)c1C	CYP2C19 inh 70
CNc1ccccc1C(=O)OCC(C)=O	none (no result: CYP2C9 inhib, CYP2C19 inh, CYP2C19 activ, CYP2C9 activ, HIV Rev-RRE inh)
O=C(C1CCC1)N1CCc2cc(S(=O)(=O)NCc3ccccn3)ccc21	CYP2C9 inhib 57.6
CCc1cc2ccccc2nc1SCC(=O)N1CCN(C(=O)c2ccco2)CC1	CYP2C9 inhib 80, CYP2C19 inh 83 (no result: Cav3 T inh, HIV Rev-RRE inh)
CN(C)C(=O)C12CCC(C)(c3nc4ccccc4nc31)C2(C)C (stereo unspecified)	none
CCC(=O)NCCNc1nc2cc(C)c(C)cc2cc1C#N	CYP2C9 inhib 71.5, CYP2C19 inh 50.2
CC(C)(C)c1ccc(S(=O)(=O)N2CCN(CCC#N)CC2)cc1	CYP2C19 inh 50.0 (no result: HIV Rev-RRE inh)
CCNC(=S)N(Cc1ccc2c(c1)OCO2)C1CC(=O)N(c2ccc(OC)cc2)C1=O (stereo unspecified)	none
CCNC(=S)NNC(=O)c1cccnc1	none (no result: CYP2C9 inhib, CYP2C19 inh, CYP2C19 activ, CYP2C9 activ)
COc1cc(C(=O)N(Cc2cccnc2)Cc2cc3cc4c(cc3[nH]c2=O)OCCO4)cc(OC)c1OC	none
COc1cccc(C2NC(=O)c3ccccc3O2)c1OC (stereo unspecified)	CYP2C19 inh 86

Assay outcomes: PubChem, several laboratories
